Assay results from ChEMBL document CHEMBL1136807, “CC-1065 analogues bearing different DNA-binding subunits: synthesis, antitumor activity, and preliminary toxicity study” (J Med Chem, 2003).

Key:
[1] = tested on: Mus musculus; assay: Increase in life span of mice bearing L1210 leukemia after administration of 25 […] compound; type: functional
How it was run: (§1)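 In vivo antitumor test in mice bearing L1210 leukemia, read out as increase in life span (ILS). Body weight was monitored. The optimal dose was defined as the dose giving the best antitumor efficacy with body weight loss ≤15%.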

[2] = tested on: Mus musculus; assay: Days until first mouse died treated with 100 […] compound; type: functional
How it was run: (§2)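 Delayed-toxicity study in non-tumor-bearing BDF1 mice: single ip dose given on day 0, then animals observed for up to 180 days. Recorded the day the first mouse died and the number of mice alive on day 180, with 6–8 mice per group.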

[3] = tested on: Mus musculus; assay: Number of mice bearing L1210 leukemia that survived after 30 days, after administration of 42 µg/kg compound
[4] = tested on: Mus musculus; assay: Increase in life span of mice bearing L1210 leukemia after administration of 42 […] compound; type: functional; how it was run: as §1
[5] = tested on: Mus musculus; assay: Weight change in mice bearing L1210 leukemia after administration of 70 […] compound; type: functional
[6] = tested on: Mus musculus; assay: Increase in life span of mice bearing L1210 leukemia after administration of 70 […] compound; toxic; type: functional, organism-based; design: dose 70 […]
[7] = tested on: Mus musculus; assay: Weight change in mice bearing L1210 leukemia after administration of 42 […] compound; type: functional
[8] = tested on: L1210; assay: Compound was tested in vitro against L1210 leukemia cells; type: functional, cell-based; conditions: Mus musculus
How it was run: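 L1210 murine leukemia cells exposed to drug for 48 h; IC50 reported in nM.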

[9] = tested on: Mus musculus; assay: Number of mice bearing L1210 leukemia that survived after 30 days, after administration of 70 […] compound; type: functional; how it was run: as §1
[10] = tested on: Mus musculus; assay: Number of mice surviving on day 180 treated with 100 […] compound; 4/8; type: functional, organism-based
[11] = tested on: Mus musculus; assay: Number of mice bearing L1210 leukemia that survived after 30 days, after administration of 25 […] compound; type: functional; how it was run: as §1
[12] = tested on: Mus musculus; assay: Weight change in mice bearing L1210 leukemia after administration of 25 […] compound; type: functional
[13] = tested on: Mus musculus; assay: Increase in life span of mice bearing L1210 leukemia after administration of 70 mg/kg compound; type: functional; how it was run: as §1
[14] = tested on: Mus musculus; assay: Number of mice surviving on day 180 treated with 100 […] compound; 2/8; type: functional, organism-based; how it was run: as §2
[15] = tested on: Mus musculus; assay: Weight change in mice bearing L1210 leukemia after administration of 1000 […] compound; type: functional
[16] = tested on: Mus musculus; assay: Number of mice bearing L1210 leukemia that survived after 30 days, after administration of 250 […] compound; type: functional; how it was run: as §1
[17] = tested on: Mus musculus; assay: Increase in life span of mice bearing L1210 leukemia after administration of 250 […] compound; type: functional; how it was run: as §1
[18] = tested on: Mus musculus; assay: Number of mice bearing L1210 leukemia that survived after 30 days, after administration of 500 µg/kg compound
[19] = tested on: Mus musculus; assay: Weight change in mice bearing L1210 leukemia after administration of 500 […] compound; type: functional
[20] = tested on: Mus musculus; assay: Weight change in mice bearing L1210 leukemia after administration of 250 […] compound; type: functional
[21] = tested on: Mus musculus; assay: Days until first mouse died treated with 2000 […] compound; type: functional; how it was run: as §2
[22] = tested on: Mus musculus; assay: Number of mice surviving on day 180 treated with 2000 […] compound; 0/6; type: functional, organism-based
[23] = tested on: Mus musculus; assay: Increase in life span of mice bearing L1210 leukemia after administration of 1000 […] compound; type: functional; how it was run: as §1
[24] = tested on: Mus musculus; assay: Days until first mouse died treated with 1000 […] compound; type: functional; how it was run: as §2
[25] = tested on: Mus musculus; assay: Increase in life span of mice bearing L1210 leukemia after administration of 500 […] compound; type: functional; how it was run: as §1
[26] = tested on: Mus musculus; assay: Number of mice bearing L1210 leukemia that survived after 30 days, after administration of 1000 […] compound; type: functional; how it was run: as §1
[27] = tested on: Mus musculus; assay: Increase in life span of mice bearing L1210 leukemia after administration of 100 […] compound; type: functional; how it was run: as §1
[28] = tested on: Mus musculus; assay: Weight change in mice bearing L1210 leukemia after administration of 67 […] compound; type: functional
[29] = tested on: Mus musculus; assay: Days until first mouse died treated with 100 […] compound; no death; type: functional, organism-based
[30] = tested on: Mus musculus; assay: Number of mice bearing L1210 leukemia that survived after 30 days, after administration of 100 […] compound; type: functional; how it was run: as §1
[31] = tested on: Mus musculus; assay: Increase in life span of mice bearing L1210 leukemia after administration of 67 […] compound; type: functional; how it was run: as §1
[32] = tested on: Mus musculus; assay: Weight change in mice bearing L1210 leukemia after administration of 45 […] compound; type: functional
[33] = tested on: Mus musculus; assay: Number of mice bearing L1210 leukemia that survived after 30 days, after administration of 45 µg/kg compound
[34] = tested on: Mus musculus; assay: Number of mice surviving on day 180 treated with 100 […] compound; 8/8; type: functional, organism-based
[35] = tested on: Mus musculus; assay: Increase in life span of mice bearing L1210 leukemia after administration of 45 […] compound; type: functional; how it was run: as §1
[36] = tested on: Mus musculus; assay: Number of mice bearing L1210 leukemia that survived after 30 days, after administration of 67 […] compound; type: functional; how it was run: as §1
[37] = tested on: Mus musculus; assay: Weight change in mice bearing L1210 leukemia after administration of 100 […] compound; type: functional
[38] = tested on: Mus musculus; assay: Number of mice surviving on day 180 treated with 100 […] compound; 5/8; type: functional, organism-based
[39] = tested on: Mus musculus; assay: Increase in life span of mice bearing L1210 leukemia after administration of 498 […] compound; type: functional; how it was run: as §1
[40] = tested on: Mus musculus; assay: Increase in life span of mice bearing L1210 leukemia after administration of 620 […] compound; type: functional; how it was run: as §1
[41] = tested on: Mus musculus; assay: Weight change in mice bearing L1210 leukemia after administration of 620 […] compound; type: functional
[42] = tested on: Mus musculus; assay: Weight change in mice bearing L1210 leukemia after administration of 298 […] compound; type: functional
[43] = tested on: Mus musculus; assay: Number of mice bearing L1210 leukemia that survived after 30 days, after administration of 498 µg/kg compound
[44] = tested on: Mus musculus; assay: Number of mice bearing L1210 leukemia that survived after 30 days, after administration of 620 […] compound; type: functional; how it was run: as §1
[45] = tested on: Mus musculus; assay: Number of mice bearing L1210 leukemia that survived after 30 days, after administration of 298 […] compound; type: functional; how it was run: as §1
[46] = tested on: Mus musculus; assay: Increase in life span of mice bearing L1210 leukemia after administration of 298 […] compound; type: functional; how it was run: as §1
[47] = tested on: Mus musculus; assay: Weight change in mice bearing L1210 leukemia after administration of 498 […] compound; type: functional
[48] = tested on: Mus musculus; assay: Increase in life span of mice bearing L1210 leukemia after administration of 30 […] compound; type: functional; how it was run: as §1
[49] = tested on: Mus musculus; assay: Number of mice surviving on day 180 treated with 100 […] compound; 7/7; type: functional, organism-based
[50] = tested on: Mus musculus; assay: Number of mice bearing L1210 leukemia that survived after 30 days, after administration of 30 ug/kg compound
[51] = tested on: Mus musculus; assay: Weight change in mice bearing L1210 leukemia after administration of 30 […] compound; type: functional

CC(=O)Nc1ccc2oc(C(=O)Nc3ccc4[nH]c(C(=O)N5C[C@@H](CCl)c6c5cc(O)c5ccccc65)cc4c3)cc2c1
ILS at 25 mg/kg [1]: 120%
Days [2]: 8
Survivors [3]: 0
ILS at 42 mg/kg [4]: 67%
Weight change [5]: -18%
ILS [6]: Toxic
Weight change [7]: -7%
IC50 [8]: 0.65 nM
Survivors [9]: 0
No. of mice [10]: Mice surviving 4/8
Survivors [11]: 1
Weight change [12]: 12%

CC(=O)Nc1ccc2[nH]c(C(=O)Nc3ccc4[nH]c(C(=O)N5C[C@@H](CCl)c6c5cc(O)c5ccccc65)cc4c3)cc2c1
ILS [13]: 80%
ILS at 25 mg/kg [1]: 173%
Days [2]: 49
Survivors [3]: 0
ILS at 42 mg/kg [4]: 133%
Weight change [5]: -6%
Weight change [7]: 5%
No. of mice [14]: Mice surviving 2/8
IC50 [8]: 1.2 nM
Survivors [9]: 0
Survivors [11]: 1
Weight change [12]: 7%

CC(=O)Nc1cc(C(=O)Nc2cc(C(=O)N3CC(CCl)c4c3cc(O)c3ccccc43)n(C)c2)n(C)c1 (racemic)
Weight change [15]: -6%
Survivors [16]: 0
ILS at 250 mg/kg [17]: 31%
Survivors [18]: 0
Weight change [19]: 5%
Weight change [20]: 7%
Days until first death [21]: 29 days
No. of mice [22]: Mice surviving 0/6
ILS at 1000 mg/kg [23]: 77%
IC50 [8]: 44 nM
Days [24]: 60
ILS at 500 mg/kg [25]: 31%
Survivors [26]: 0

O=C(Nc1ccc2[nH]c(C(=O)N3CC(CCl)c4c3cc(O)c3ccccc43)cc2c1)c1cc2cc(F)ccc2[nH]1 (racemic)
ILS at 100 mg/kg [27]: 158%
Weight change [28]: -2%
Days [29]: No death
Survivors [30]: 0
ILS at 67 mg/kg [31]: 160%
IC50 [8]: 0.29 nM
Weight change [32]: 2%
Survivors [33]: 0
No. of mice [34]: Mice surviving 8/8
ILS at 45 mg/kg [35]: 137%
Survivors [36]: 0
Weight change [37]: -7%

CC(=O)Nc1ccc2oc(C(=O)Nc3ccc4[nH]c(C(=O)N5CC(CCl)c6c5cc(O)c5ccccc65)cc4c3)cc2c1 (racemic)
IC50 [8]: 1.2 nM

O=C(Nc1ccc2[nH]c(C(=O)N3CC(CCl)c4c3cc(O)c3ccccc43)cc2c1)c1cc2cc([N+](=O)[O-])ccc2o1 (racemic)
ILS at 100 mg/kg [27]: 173%
Weight change [28]: -2%
Days [29]: No death
Survivors [30]: 0
ILS at 67 mg/kg [31]: 147%
IC50 [8]: 0.44 nM
Weight change [32]: 2%
Survivors [33]: 0
No. of mice [34]: Mice surviving 8/8
ILS at 45 mg/kg [35]: 120%
Survivors [36]: 0
Weight change [37]: -5%

COc1ccc2[nH]c(C(=O)Nc3ccc4[nH]c(C(=O)N5CC(CCl)c6c5cc(O)c5ccccc65)cc4c3)cc2c1 (racemic)
ILS at 100 mg/kg [27]: 53%
Days [2]: 35
Weight change [28]: 3%
No. of mice [38]: Mice surviving 5/8
Survivors [30]: 0
ILS at 67 mg/kg [31]: 93%
IC50 [8]: 5.7 nM
Weight change [32]: 2%
Survivors [33]: 0
ILS at 45 mg/kg [35]: 93%
Survivors [36]: 0
Weight change [37]: -15%

O=C(Nc1ccc2[nH]c(/C=C/C(=O)N3CC(CCl)c4c3cc(O)c3ccccc43)cc2c1)c1cc2ccccc2[nH]1 (racemic)
ILS at 498 mg/kg [39]: 231%
ILS at 620 mg/kg [40]: 147%
Weight change [41]: -13%
Weight change [42]: 0%
Survivors [43]: 1
Days [29]: No death
IC50 [8]: 1 nM
No. of mice [34]: Mice surviving 8/8
Survivors [44]: 0
Survivors [45]: 0
ILS at 298 mg/kg [46]: 157%
Weight change [47]: 0%

CC(=O)Nc1ccc2[nH]c(C(=O)Nc3ccc4[nH]c(C(=O)N5CC(CCl)c6c5cc(O)c5ccccc65)cc4c3)cc2c1 (racemic)
IC50 [8]: 2.5 nM

O=C(Nc1ccc2[nH]c(C(=O)N3CC(CCl)c4c3cc(O)c3ccccc43)cc2c1)c1cc2cc(F)ccc2o1 (racemic)
ILS at 30 mg/kg [48]: 67%
No. of mice [49]: Mice surviving 7/7
Survivors [50]: 0
Weight change [28]: 0%
Weight change [51]: 5%
Days [29]: No death
ILS at 67 mg/kg [31]: 147%
IC50 [8]: 0.85 nM
Weight change [32]: 5%
Survivors [33]: 0
ILS at 45 mg/kg [35]: 107%
Survivors [36]: 0

COc1cccc2c1C(=O)c1c(O)c3c(c(O)c1C2=O)C[C@@](O)(C(=O)CO)C[C@@H]3O[C@H]1C[C@H](N)[C@H](O)[C@H](C)O1 [DOXORUBICIN]
IC50 [8]: 179 nM
